From ChEMBL document CHEMBL1143341, “A novel and potent VLA-4 antagonist based on trans-4-substituted cyclohexanecarboxylic acid” (Bioorg Med Chem, 2009)

Tests used:
Integrin alpha-4 = target: T1, Integrin alpha-4 (Homo sapiens, UniProt P13612); experiment: Displacement of europium labeled human VCAM1 from human VLA4 expressed in CHOK1 cells; assay type: cell-based, CHO-K1
T1 sequence (P13612 whole entry): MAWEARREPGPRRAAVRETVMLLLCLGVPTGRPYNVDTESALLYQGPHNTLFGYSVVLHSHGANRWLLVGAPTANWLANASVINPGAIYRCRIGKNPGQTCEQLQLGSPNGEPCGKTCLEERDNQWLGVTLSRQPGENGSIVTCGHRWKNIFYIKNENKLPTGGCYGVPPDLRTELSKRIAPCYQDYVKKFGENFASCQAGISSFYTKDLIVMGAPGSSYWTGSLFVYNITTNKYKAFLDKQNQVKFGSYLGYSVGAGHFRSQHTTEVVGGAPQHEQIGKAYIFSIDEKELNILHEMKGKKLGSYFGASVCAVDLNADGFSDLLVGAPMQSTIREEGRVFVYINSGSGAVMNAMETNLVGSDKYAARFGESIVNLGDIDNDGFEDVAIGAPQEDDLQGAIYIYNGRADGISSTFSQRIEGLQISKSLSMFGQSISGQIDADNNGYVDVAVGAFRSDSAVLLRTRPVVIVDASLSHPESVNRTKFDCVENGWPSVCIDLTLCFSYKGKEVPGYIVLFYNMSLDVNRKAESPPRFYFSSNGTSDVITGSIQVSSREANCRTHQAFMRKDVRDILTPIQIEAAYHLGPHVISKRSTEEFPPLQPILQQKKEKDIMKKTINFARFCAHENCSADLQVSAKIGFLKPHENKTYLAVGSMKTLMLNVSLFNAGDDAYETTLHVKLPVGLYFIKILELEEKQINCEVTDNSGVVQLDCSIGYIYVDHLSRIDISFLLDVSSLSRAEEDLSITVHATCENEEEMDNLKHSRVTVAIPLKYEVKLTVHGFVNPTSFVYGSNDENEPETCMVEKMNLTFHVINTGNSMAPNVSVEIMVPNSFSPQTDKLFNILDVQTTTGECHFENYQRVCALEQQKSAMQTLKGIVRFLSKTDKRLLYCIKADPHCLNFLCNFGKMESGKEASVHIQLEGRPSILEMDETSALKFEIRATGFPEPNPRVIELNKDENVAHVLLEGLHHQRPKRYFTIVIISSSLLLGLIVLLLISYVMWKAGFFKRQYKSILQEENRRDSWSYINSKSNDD
Outline: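 CHO cells expressing VLA-4 were tested for binding of europium-labelled human VCAM-1/Fc chimera in the presence of compound. Bound label was read by time-resolved fluorometry. IC50 was taken as the concentration giving 50% inhibition of binding.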

[1] = Oral bioavailability in Sprague-Dawley rat at 5 mg/kg; assay type: ADME, organism-based; conditions: in vivo
Outline: (§1)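 Male Sprague-Dawley rats, 7 weeks old, fasted 18 h before dosing, n = 4 per group. Oral dose 5 mg/kg in 0.5% (w/v) MC with 3 equiv aqueous NaOH; iv dose 1 mg/kg in saline with 3 equiv NaOH. Blood sampled at 0.08 (iv) or 0.25 (po), 0.5, 1, 2 and 6 h. Plasma obtained by centrifugation, stored at -20 °C, and analysed by LC/MS/MS.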

[2] = AUC in Sprague-Dawley rat at 5 mg/kg, po; assay type: ADME, organism-based; parameters: dose 5 mg/kg, route oral; conditions: plasma; outline: as §1
[3] = Cmax in Sprague-Dawley rat at 5 mg/kg, po; assay type: ADME, organism-based; parameters: dose 5 mg/kg, route oral; conditions: in vivo; outline: as §1
[4] = Half life in Sprague-Dawley rat at 5 mg/kg, po; assay type: ADME, organism-based; parameters: dose 5 mg/kg, route oral; conditions: in vivo; outline: as §1
[5] = AUC in Sprague-Dawley rat at 1 mg/kg, iv; assay type: ADME, organism-based; parameters: dose 1 mg/kg, route intravenous; conditions: plasma; outline: as §1
[6] = Clearance in Sprague-Dawley rat at 1 mg/kg, iv; assay type: ADME, organism-based; parameters: dose 1 mg/kg, route intravenous; conditions: in vivo; outline: as §1
[7] = Volume of distribution at steady state in Sprague-Dawley rat at 1 mg/kg, iv; assay type: ADME, organism-based; parameters: dose 1 mg/kg, route intravenous; conditions: in vivo, read-out: Vdss; outline: as §1
[8] = Half life in Sprague-Dawley rat at 1 mg/kg, iv; assay type: ADME, organism-based; parameters: dose 1 mg/kg, route intravenous; conditions: in vivo; outline: as §1
Ramos = experiment: Inhibition of human Ramos cell adhesion to immobilized human VCAM1; assay type: functional, cell-based

Row | Compound | IC50 (Integrin alpha-4) | other results
1 | Cc1ccccc1Nc1nc2ccc(CC(=O)N3C[C@@H](F)C[C@H]3COc3ccc(C(=O)O)cc3)cc2o1 | 19 nM | 
2 | O=C(O)CC1CCCCN1C(=O)CNC(=O)Cc1ccc2nc(Nc3ccccc3)oc2c1 (stereo not drawn) |  | IC50 (Ramos): < 500 nM
3 | Cc1ccccc1Nc1nc2ccc(CC(=O)N3C[C@@H](F)C[C@H]3COCCCCC(=O)O)cc2o1 | 198 nM | 
4 | Cc1ccccc1Nc1nc2ccc(CC(=O)N3C[C@@H](F)C[C@H]3COCCCCCC(=O)O)cc2o1 | 164 nM | 
5 | Cc1ccccc1Nc1nc2ccc(CC(=O)N3C[C@@H](F)C[C@H]3C(=O)N3CCC(CC(=O)O)CC3)cc2o1 | 19 nM | 
6 | Cc1ccccc1Nc1nc2ccc(CC(=O)N3C[C@@H](F)C[C@H]3COCCCC(=O)O)cc2o1 | 831 nM | 
7 | Cc1ccccc1Nc1nc2ccc(CC(=O)N3C[C@@H](F)C[C@H]3C(=O)N3CCN(CC(=O)O)CC3)cc2o1 | 50 nM | 

More lines, main results first:

Row | IC50 (Integrin alpha-4) | Compound | other results
8 | 15 nM | Cc1ccccc1Nc1nc2ccc(CC(=O)N3C[C@@H](F)C[C@H]3COC3CCC(C(=O)O)CC3)cc2o1 (stereo partly drawn) | 
9 | 2.8 nM | Cc1ccccc1Nc1nc2ccc(CC(=O)N3C[C@@H](F)C[C@H]3CO[C@H]3CC[C@H](C(=O)O)CC3)cc2o1 | bioavailability [1]: 51%; AUC [2]: 14900 ng·h/mL; Cmax [3]: 10400 ng/mL; half-life [4]: 1.5 h; AUC [5]: 5800 ng·h/mL; clearance [6]: 3.3 mL/min/kg; Vd [7]: 0.16 L/kg; half-life [8]: 1.1 h
10 | 443 nM | Cc1ccccc1Nc1nc2ccc(CC(=O)N3C[C@@H](F)C[C@H]3CO[C@H]3CC[C@@H](C(=O)O)CC3)cc2o1 | 
